The full list was thinned out, with hits kept by preference.
T cruzi HTS – inhibitors of intracellular Trypanosoma cruzi; intracellular Trypanosoma cruzi in host cells, plate reader; activity score (inhibition), % at 5.01 µM; hit rate 4.9% among 22,000; AID 651903; in the data active = activity score above about 55%; inconclusive = no clear call, values can overlap the other calls;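 also: parasites and compound incubated about four days before reading; 0% = median of neutral control wells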
YB-1 expr inh – YB-1 expression inhibition | U2OS, qRT-PCR YB-1 vs CDIP delta delta Cp, 16 h; stronger effect = higher value; zero = DMSO, each unit about twofold | delta delta Cp (YB-1 minus CDIP) (no concentration beside the values) | hit rate 0.37% among 30,000;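 active = delta delta Cp rounded down to an integer at or above 3, about 3 SD of DMSO wells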;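 also: higher means less YB-1 transcript or more CDIP transcript relative to DMSO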
INS-1E rescue – preserves ATP levels in cytokine-treated INS-1E cells; INS-1E cytokine-induced death, ATP luminescence, 48 h; normalised: neutral wells 0, positive control 100; protection from cytokine-induced ATP loss, % at 10 µM; hit rate 0.1% among 20,000;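 active = mean replicate protection from cytokine-induced ATP loss at least 50% and at least 75% of replicates each reaching 50%; inconclusive = meets only one of the two criteria, mean or replicate share; inactive = fails both the mean and replicate share criteria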
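assay system = INS-1E rat insulinoma cells | amount = 8000 cells per well | medium = phenol-red-free RPMI with 5% fetal bovine serum | doses = one compound concentration, pin transfer | timing = 48 h cytokine plus compound treatment, 10 min reagent incubation | also added = IL-1β, TNF-α and IFN-γ cytokine mix | signal = CellTiter-Glo luminescence measuring cellular ATP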
Starred values were filed as active, the others as inactive; ? = inconclusive; . = no result given.

SMILES | T cruzi HTS | YB-1 expr inh | INS-1E rescue
C[C@@H]1CN([C@@H](C)CO)C(=O)c2cc(NC(=O)Nc3ccc4c(c3)OCO4)ccc2O[C@H]1CN(C)Cc1ccc(C(=O)Nc2ccccc2N)cc1 | 55 | -0.17 | -19
C[C@@H]1CN([C@H](C)CO)C(=O)c2cccc(NC(=O)C3CCOCC3)c2O[C@@H]1CN(C)Cc1ccc(Oc2ccccc2)cc1 | -6 | -0.47 | -16
C[C@@H]1CN([C@H](C)CO)C(=O)Cc2cc(NC(=O)CCCCCC(=O)Nc3ccccc3N)ccc2O[C@@H]1CN(C)Cc1ccc(Cl)c(Cl)c1 | 66* | 0.25 | -2
C[C@@H]1CN([C@H](C)CO)C(=O)c2cccc(NC(=O)Nc3ccc4c(c3)OCO4)c2O[C@@H]1CN(C)Cc1ccc(C(=O)Nc2ccccc2N)cc1 | 68* | -0.23 | 11
C[C@H]1CN([C@@H](C)CO)C(=O)c2cccc(NC(=O)c3ccc(-c4nccs4)cc3)c2O[C@@H]1CN(C)Cc1ccc(-c2ccccc2)cc1 | 70* | -0.4 | -29
C[C@@H]1CCCCO[C@@H](CN(C)Cc2ccc(C(=O)Nc3ccccc3N)cc2)[C@@H](C)CN([C@H](C)CO)C(=O)c2cc(NC(=O)Nc3ccc(C(F)(F)F)cc3)ccc2O1 | 81* | -0.27 | -45
CCOC(=O)c1cnn(-c2nc(C)cc(C)n2)c1N | . | -0.12 | .
CC(C)NC(=O)Nc1ccc2c(c1)C(=O)N([C@@H](C)CO)C[C@@H](C)[C@@H](CN(C)Cc1ccccc1)O2 | 3 | 0.43 | 3
C[C@H]1CN([C@@H](C)CO)C(=O)c2cccc(NC(=O)c3ccncc3)c2O[C@H]1CN(C)Cc1ccc(C(=O)O)cc1 | -30 | 0.16 | 13
C[C@@H]1CCCCO[C@@H](CN(C)C(=O)Nc2ccccc2)[C@@H](C)CN([C@H](C)CO)C(=O)c2cc(NC(=O)Nc3ccccc3)ccc2O1 | -5 | 0.057 | 2
C[C@@H]1CCCCO[C@H](CN(C)Cc2ccc(Cl)c(Cl)c2)[C@@H](C)CN([C@H](C)CO)C(=O)c2cc(NC(=O)Nc3ccc4c(c3)OCO4)ccc2O1 | 69* | -0.21 | -26
COc1ccc(S(=O)(=O)N(C)C[C@H]2Oc3c(NC(=O)Nc4ccc(C(F)(F)F)cc4)cccc3C(=O)N([C@H](C)CO)C[C@@H]2C)cc1 | ? | 0.013 | -18
Cc1ccc(S(=O)(=O)N(C)C[C@H]2Oc3ccc(NS(=O)(=O)c4ccccc4)cc3C(=O)N([C@@H](C)CO)C[C@@H]2C)cc1 | 6 | -0.092 | -5
COc1ccc(CN(C)C[C@@H]2Oc3ccc(NC(=O)Nc4cccc5ccccc45)cc3CC(=O)N([C@H](C)CO)C[C@@H]2C)cc1 | 19 | 0.37 | -4
C[C@@H]1CN([C@H](C)CO)C(=O)c2cccc(NC(=O)C3CC3)c2O[C@@H]1CN(C)Cc1ccc(Oc2ccccc2)cc1 | -8 | 0.11 | -24
C[C@@H]1CN([C@H](C)CO)C(=O)Cc2cc(NC(=O)Nc3ccc(C(F)(F)F)cc3)ccc2O[C@@H]1CN(C)Cc1ccccc1 | 69* | 0.19 | -32
C[C@@H]1CN([C@H](C)CO)C(=O)c2cc(NC(=O)Nc3ccc(C(F)(F)F)cc3)ccc2O[C@@H]1CN(C)S(=O)(=O)c1ccccc1 | 11 | 0.17 | -1
COc1ccc(CN(C)C[C@@H]2Oc3ccc(NS(=O)(=O)c4ccc(Cl)cc4)cc3CC(=O)N([C@H](C)CO)C[C@H]2C)cc1 | 68* | 0.05 | 0
C[C@@H]1CN([C@H](C)CO)C(=O)Cc2cc(NS(=O)(=O)c3ccc(F)cc3)ccc2O[C@H]1CN(C)C(=O)Nc1ccc(C(F)(F)F)cc1 | -5 | -0.65 | 0
O=C(NO)c1ccc(C(=O)N/N=C/c2cccc3ccccc23)cc1 | 9 | -0.42 | -3
C[C@@H]1CN([C@H](C)CO)C(=O)c2cccc(NC(=O)Nc3ccc(F)cc3)c2O[C@H]1CN(C)Cc1ccc(Cl)c(Cl)c1 | 35 | -0.078 | -8
O=C(N/N=C/c1cc2ccccc2n1S(=O)(=O)c1ccccc1)c1ccccc1O | 0 | -0.016 | 5
C[C@H](CO)N1C[C@H](C)[C@H](CN(C)S(=O)(=O)c2ccc(F)cc2)Oc2c(NS(=O)(=O)c3ccc(F)cc3)cccc2C1=O | 61* | 0.19 | -5
C[C@@H]1CN([C@H](C)CO)C(=O)c2cccc(NS(=O)(=O)c3cccs3)c2O[C@@H]1CN(C)Cc1ccc(C(=O)O)cc1 | 68* | 0.19 | 14
C[C@H](CO)N1C[C@H](C)[C@H](CN(C)Cc2ccccc2)Oc2ccc(NS(=O)(=O)c3cccs3)cc2C1=O | 14 | 0.27 | -11
SMILES | T cruzi HTS | YB-1 expr inh | INS-1E rescue
COC(=O)/C=C/c1ccc(OC)c(/C=C/C(C)(C)O)c1 | . | -0.13 | .
C[C@@H]1CN([C@H](C)CO)C(=O)c2cccc(NC(=O)Nc3ccc(C(F)(F)F)cc3)c2O[C@@H]1CN(C)CC1CCCCC1 | 14 | 0.0085 | -29
C[C@@H]1CN([C@H](C)CO)C(=O)c2cc(NS(=O)(=O)c3ccc(F)cc3)ccc2O[C@@H]1CN(C)Cc1ccc(C(F)(F)F)cc1 | 24 | 0.21 | -6
Cc1noc(C)c1NC(=O)Nc1ccc2c(c1)C(=O)N([C@H](C)CO)C[C@H](C)[C@@H](CN(C)S(=O)(=O)c1c(C)noc1C)OCCCC[C@@H](C)O2 | -4 | -0.24 | 0
C[C@H]1CN([C@@H](C)CO)C(=O)c2cccc(NC(=O)c3ccncc3)c2O[C@@H]1CN(C)Cc1ccc(-c2ccccc2)cc1 | 79* | -0.26 | -16
C[C@H](CO)N1C[C@H](C)[C@H](CN(C)S(=O)(=O)c2cccs2)Oc2ncc(-c3cc4ccccc4o3)cc2C1=O | 67* | -0.42 | .
C[C@H]1CN([C@@H](C)CO)C(=O)c2cc(NC(=O)Nc3cccc4ccccc34)ccc2O[C@H]1CN(C)Cc1ccc(C(F)(F)F)cc1 | 5 | 0.15 | .
C[C@@H]1CCCCO[C@@H](CN(C)C(=O)Nc2ccc(C(F)(F)F)cc2)[C@@H](C)CN([C@H](C)CO)C(=O)c2cc(NS(=O)(=O)c3ccccc3)ccc2O1 | 61* | -0.21 | -4
C[C@@H]1CN([C@H](C)CO)C(=O)c2cccc(NC(=O)NC3CCCCC3)c2O[C@@H]1CN(C)Cc1ccc(C(=O)Nc2ccccc2N)cc1 | 67* | 0.11 | 17
C[C@H]1CN([C@@H](C)CO)C(=O)c2cc(NC(=O)Nc3ccc(C(F)(F)F)cc3)ccc2O[C@H]1CN(C)Cc1ccncc1 | -20 | 0.1 | -8
C[C@H](CO)N1C[C@H](C)[C@H](CN(C)C(=O)Nc2ccccc2)Oc2ncc(-c3cccc(C(F)(F)F)c3)cc2C1=O | 64* | 0.088 | .
CC(C)NC(=O)N(C)C[C@@H]1Oc2ccc(N(C)C)cc2C(=O)N([C@H](C)CO)C[C@@H]1C | -18 | -0.39 | 3
C[C@H](CO)N1C[C@H](C)[C@H](CN(C)Cc2ccc(C(=O)Nc3ccccc3N)cc2)Oc2c(NC(=O)c3ccncc3)cccc2C1=O | -27 | -0.47 | -4
O=[n+]1cc(-c2ccccc2)n([O-])c2c1CCCC2 | . | 2.3 | .
C[C@@H]1CN([C@H](C)CO)C(=O)Cc2cc(NC(=O)Nc3cccc4ccccc34)ccc2O[C@@H]1CN(C)CC1CCCCC1 | 50 | 0.3 | 0
Cc1ccc(S(=O)(=O)Nc2ccc3c(c2)C(=O)N([C@H](C)CO)C[C@H](C)[C@@H](CN(C)Cc2ccc(-c4ccccc4)cc2)O3)cc1 | -23 | -0.067 | -3

Source: PubChem BioAssay (Broad Institute)
